Consider six compounds from ChEMBL document CHEMBL1155617, “Cytotoxic constituents of Polyalthia longifolia var. pendula” (J Nat Prod, 2000).

The source made the active and inactive calls. The calls are words filed in the database; no cut-off is given here. Where only a bound is given, the exact number is not on record here.

Holding throughout (type): functional, cell-based
The subject of assay [1] is HepG2. As to the kind of experiment: Cytotoxicity against human HepG2 cells upto 30 by MTS colorimetric assay. In short, it runs like this:
(§1)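 Cells grown in DMEM with 10% fetal calf serum, seeded and cultured 24 h, then exposed to test compounds for 72 h. Viability read by MTS colorimetric assay.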
(In general: Tetrazolium assays rely on reduction of a dye to a coloured formazan, in cell work by metabolically active cells.)

The subject of assay [2] is AGS. Put plainly: Cytotoxicity against human AGS cells upto 30 uM by MTS colorimetric assay. In short, it runs like this:
as §1

Assay [3] concerns HA59T. As to the kind of experiment: Cytotoxicity against human HA59T cells upto 30 by MTS colorimetric assay. The method in brief: as §1
In assay [4] the test system is DLD-1. As to the kind of experiment: Cytotoxicity against human DLD1 cells upto 30 by MTS colorimetric assay. The method in brief:
as §1

Assay [5] concerns AGS. As to the kind of experiment: Cytotoxicity against human AGS cells by MTS colorimetric assay. In short, it runs like this:
(§2)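 Cells grown in DMEM with 10% fetal calf serum and seeded 24 h before treatment. Viability read by MTS colorimetric assay after 72 h compound exposure. IC50 taken as mean concentration giving 50% growth inhibition from replicate values.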

In assay [6] the test system is HepG2. Put plainly: Cytotoxicity against human HepG2 cells by MTS colorimetric assay. In short, it runs like this: as §2
Assay [7] is described as follows: (§3) Cytotoxicity against human HA59T cells by MTS colorimetric assay. The method in brief: as §2
The test system of assay [8] is DLD-1. Put plainly: Cytotoxicity against human DLD1 cells by MTS colorimetric assay. The method in brief:
as §2

The test system of assay [9] is HA59T. Described as §3. The method in brief: as §2

`COc1cc2c(cc1O)[C@@H]1Cc3ccc(O)c(OC)c3CN1CC2`: the outcome in [1], in [2], in assay [3] and in assay [4] was inactive.

One may read the IC50 as the concentration that gives 50% inhibition. Take `c1ccc2c(c1)C[C@H]1NCCc3cc4c(c-2c31)OCO4` [ANONAINE]: the IC50 in assay [5] is 8.6 µM; in [6] it was 20.8 µM; in assay [7] it was 16.4 µM; in assay [8], 28.9 µM.

Take `COc1ccc2c(c1O)-c1nccc(C)c1C2=O`: the half-maximal inhibitory concentration (IC50) in [5] is greater than 30 µM; in [6], greater than 30 µM; in [7], 21.7 µM; in assay [8], greater than 30 µM.

`C[C@@H]1CC[C@@]2(O)[C@H](CC[C@H](O)C2(C)C)[C@@]1(C)CCC1=CC(=O)O[C@@H]1O`: the outcome in [5], in assay [6], in assay [9] and in [8] was inactive.

With `COc1cc2c(cc1O)C[C@@H]1NCCc3cc(O)c(OC)c-2c31`, the outcome in assay [1], in assay [2], in assay [3] and in assay [4] was inactive.

`CC1=CCC[C@@H]2[C@@](C)(CCC3=CC(=O)O[C@@H]3O)[C@H](C)CC[C@@]12C`: the half-inhibitory concentration (IC50) was 26.9 µM in assay [5], greater than 30 µM in assay [6], 23.6 µM in assay [7] and greater than 30 µM in assay [8].
